# Experimental data as given in ChEMBL document CHEMBL1132571, “1-aryl-4-[(5-methoxy-1,2,3, 4-tetrahydronaphthalen-1-yl)alkyl]piperazines and their analogues: influence of the stereochemistry of the tetrahydronaphthalen-1-yl nucleus on 5-HT1A receptor affinity and selectivity versus alpha1 and D2 receptors. 5” (J Med Chem, 1999).
# Legend:
# [1] = Selectivity for alpha-1 receptor compared to 5-HT1A receptor.
# [2] = Selectivity for D2 receptor compared to 5-HT1A receptor.
# [3] = biological target: T1, Adrenergic receptor alpha-1 (Rattus norvegicus, UniProt P15823+P23944+P43140); experiment: In vitro inhibition of [3H]prazosin binding to rat alpha-1 adrenergic receptors.; format: protein assay
# T1 sequence (P15823 whole entry): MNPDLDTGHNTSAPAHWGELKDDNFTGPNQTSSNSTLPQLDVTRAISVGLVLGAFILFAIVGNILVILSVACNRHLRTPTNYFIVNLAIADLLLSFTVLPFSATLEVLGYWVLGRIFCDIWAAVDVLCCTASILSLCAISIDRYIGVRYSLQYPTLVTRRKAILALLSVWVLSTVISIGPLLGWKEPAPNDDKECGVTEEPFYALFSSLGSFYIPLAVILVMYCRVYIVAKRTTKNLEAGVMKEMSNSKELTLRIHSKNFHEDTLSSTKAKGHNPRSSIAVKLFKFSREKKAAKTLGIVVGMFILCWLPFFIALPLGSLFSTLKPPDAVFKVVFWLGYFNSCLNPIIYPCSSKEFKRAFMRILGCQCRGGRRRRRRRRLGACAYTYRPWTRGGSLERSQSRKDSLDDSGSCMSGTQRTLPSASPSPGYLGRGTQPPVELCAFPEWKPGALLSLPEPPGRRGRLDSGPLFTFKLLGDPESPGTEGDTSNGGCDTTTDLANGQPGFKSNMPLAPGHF
# T1 sequence (P23944 whole entry): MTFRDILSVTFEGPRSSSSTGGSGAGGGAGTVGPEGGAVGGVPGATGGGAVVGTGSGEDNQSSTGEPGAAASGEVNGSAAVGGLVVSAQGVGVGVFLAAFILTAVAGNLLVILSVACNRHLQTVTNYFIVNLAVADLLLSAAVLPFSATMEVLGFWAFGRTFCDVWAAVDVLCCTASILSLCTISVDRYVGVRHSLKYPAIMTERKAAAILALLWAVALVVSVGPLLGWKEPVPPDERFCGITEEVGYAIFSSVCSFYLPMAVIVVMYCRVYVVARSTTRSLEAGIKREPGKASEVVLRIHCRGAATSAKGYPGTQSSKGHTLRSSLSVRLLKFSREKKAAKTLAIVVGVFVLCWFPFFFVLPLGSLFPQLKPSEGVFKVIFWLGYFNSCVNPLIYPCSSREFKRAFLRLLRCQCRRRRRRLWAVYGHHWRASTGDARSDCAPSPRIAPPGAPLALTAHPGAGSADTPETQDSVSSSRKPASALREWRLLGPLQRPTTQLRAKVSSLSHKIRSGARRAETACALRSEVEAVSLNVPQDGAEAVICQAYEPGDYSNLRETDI
# T1 sequence (P43140 whole entry): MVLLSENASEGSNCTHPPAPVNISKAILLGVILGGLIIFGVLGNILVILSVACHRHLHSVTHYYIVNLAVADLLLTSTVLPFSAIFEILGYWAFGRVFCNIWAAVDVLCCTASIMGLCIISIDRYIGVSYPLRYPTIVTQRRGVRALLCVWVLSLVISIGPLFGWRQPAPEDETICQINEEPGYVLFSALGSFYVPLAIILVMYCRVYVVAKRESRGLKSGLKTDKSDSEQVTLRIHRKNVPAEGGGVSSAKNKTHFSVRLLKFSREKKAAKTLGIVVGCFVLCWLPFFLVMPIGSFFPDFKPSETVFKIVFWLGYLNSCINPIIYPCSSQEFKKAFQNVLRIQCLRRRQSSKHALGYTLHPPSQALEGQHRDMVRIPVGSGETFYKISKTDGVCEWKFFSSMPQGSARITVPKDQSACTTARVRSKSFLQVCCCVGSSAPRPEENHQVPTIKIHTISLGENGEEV
# Outline: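 [3H]Prazosin displacement in rat brain cortex membranes, standard binding procedure, with eight to nine concentrations of each hydrochloride salt. Specific binding was above 80% of total. LIGAND program used to obtain IC50 from inhibition of specific binding.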
# [4] = biological target: T2, 5-hydroxytryptamine receptor 1A (Rattus norvegicus, UniProt P19327); experiment: In vitro inhibition of [3H]8-OH-DPAT binding to rat 5-HT 1a receptors.
# T2 sequence (P19327 whole entry): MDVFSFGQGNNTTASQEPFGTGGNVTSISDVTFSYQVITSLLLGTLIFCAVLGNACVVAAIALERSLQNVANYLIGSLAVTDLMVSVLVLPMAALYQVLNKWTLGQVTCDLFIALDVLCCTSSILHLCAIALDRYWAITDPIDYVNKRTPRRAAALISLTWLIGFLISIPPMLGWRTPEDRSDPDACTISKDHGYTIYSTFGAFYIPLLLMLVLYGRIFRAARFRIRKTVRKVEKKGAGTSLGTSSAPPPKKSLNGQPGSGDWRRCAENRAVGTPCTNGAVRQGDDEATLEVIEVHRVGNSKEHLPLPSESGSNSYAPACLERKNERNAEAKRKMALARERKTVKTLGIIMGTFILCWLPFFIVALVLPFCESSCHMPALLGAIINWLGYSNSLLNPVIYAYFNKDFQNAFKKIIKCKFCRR
# Outline: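 Rat hippocampal membranes labelled with [3H]-8-OH-DPAT by standard binding methods, in competition with eight to nine test concentrations. Specific binding was over 80% of total. IC50 derived from inhibition of specific radioligand binding by LIGAND analysis.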
# D(2) dopamine receptor = D(2) dopamine receptor (Rattus norvegicus, UniProt P61169); experiment: In vitro inhibition of [3H]spiroperidol binding to rat Dopamine D2 receptors.
# D(2) dopamine receptor, sequence (P61169 whole entry): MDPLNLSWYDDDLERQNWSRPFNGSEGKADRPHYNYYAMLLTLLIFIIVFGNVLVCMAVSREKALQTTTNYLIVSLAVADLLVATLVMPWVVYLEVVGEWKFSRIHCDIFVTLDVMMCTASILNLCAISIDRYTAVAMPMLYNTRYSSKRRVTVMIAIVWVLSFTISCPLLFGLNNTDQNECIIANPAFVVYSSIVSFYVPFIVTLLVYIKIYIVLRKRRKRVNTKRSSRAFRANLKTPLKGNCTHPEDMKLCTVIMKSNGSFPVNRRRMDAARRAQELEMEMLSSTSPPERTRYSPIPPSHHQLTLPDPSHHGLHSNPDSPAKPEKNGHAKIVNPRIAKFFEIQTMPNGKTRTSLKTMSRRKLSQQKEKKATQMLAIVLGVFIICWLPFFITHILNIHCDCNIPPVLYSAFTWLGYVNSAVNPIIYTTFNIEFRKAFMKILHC
Compound,Selectivity [1],Selectivity [2],IC50 [3],IC50 [4],IC50 (D(2) dopamine receptor)
COc1ccccc1N1CCN(CCNC2CCCc3c(OC)cccc32)CC1 (configuration not stated),29,49,–,–,–
COc1ccccc1N1CCN(CCC[C@@H]2CCCc3c(OC)cccc32)CC1,–,–,33 nM,1.3 nM,–
COc1ccccc1N1CCN(CCCNC2CCCc3c(OC)cccc32)CC1 (configuration not stated),88,106,–,–,–
COc1cccc2c1CCC[C@H]2CCCN1CCN(c2ccccc2)CC1,396,254,950 nM,2.4 nM,610 nM
COc1ccccc1N1CCN(CCC[C@H]2CCCc3c(OC)cccc32)CC1,–,–,0.8 nM,1.6 nM,–
COc1cccc2c1CCCC2CCCN1CCN(c2ccccc2)CC1 (configuration not stated),86,220,–,–,–
COc1ccccc1N1CCN(CCC(=O)N[C@H]2CCCc3c(OC)cccc32)CC1,–,–,240 nM,–,2600 nM
COc1cccc2c1CCCC2CCCN1CCN(c2ccccn2)CC1 (configuration not stated),122,259,–,–,–
COc1ccccc1N1CCN(CCCN[C@@H]2CCCc3c(OC)cccc32)CC1,243,271,1700 nM,7 nM,1900 nM
COc1ccccc1N1CCN(CCC(=O)N[C@@H]2CCCc3c(OC)cccc32)CC1,–,–,770 nM,–,870 nM
COc1ccccc1N1CCN(CCCN[C@H]2CCCc3c(OC)cccc32)CC1,19,68,649 nM,34 nM,2300 nM
COc1cccc2c1CCC[C@@H]2CCCN1CCN(c2ccccc2)CC1,14,205,61 nM,4.3 nM,880 nM
COc1ccccc1N1CCN(CCN[C@@H]2CCCc3c(OC)cccc32)CC1,100,320,1000 nM,10 nM,3200 nM
COc1cccc2c1CCC[C@@H]2CCCN1CCN(c2ccccn2)CC1,19,196,85 nM,4.5 nM,880 nM
COc1cccc2c1CCC[C@H]2CCCN1CCN(c2ccccn2)CC1,252,261,580 nM,2.3 nM,600 nM
NCCCC1(CCCN)CCc2cccc(O)c2C1,–,–,–,2.5 nM,–
COc1ccccc1N1CCN(CCN[C@H]2CCCc3c(OC)cccc32)CC1,33,93,228 nM,7 nM,650 nM
